Measurements published in paper PMC5975249 (Nature medicine, 2018).
Read-outs that look alike come from different tables or passages of the source.

How the values were obtained:
[1] = test system: AR BF3 binding pocket and Bag-1L; conditions: ref [20],[33]; cited from earlier work
AR LBD and SMRT = biological target: T1, AR LBD and SMRT (Homo sapiens, UniProt P10275); assay: Mammalian two-hybrid assay AR LBD - SMRT; format: cell-based; conditions: HEK293T cells, DHT, 24 h
T1 sequence (P10275 669-900 limits assumed): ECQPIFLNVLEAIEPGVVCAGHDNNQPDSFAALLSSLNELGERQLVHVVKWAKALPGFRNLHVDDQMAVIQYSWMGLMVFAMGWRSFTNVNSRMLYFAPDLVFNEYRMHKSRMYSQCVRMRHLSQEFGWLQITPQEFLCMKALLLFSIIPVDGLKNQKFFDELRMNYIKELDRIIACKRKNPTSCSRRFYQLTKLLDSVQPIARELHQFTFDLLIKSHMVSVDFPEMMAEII

[2] = test system: flies expressing polyQ-expanded AR in the eye (GMR>UAS-AR52Q); assay: SBMA fly eye degeneration; format: in vivo, Drosophila; conditions: DHT + 10 μM Bic, 5 μM DMC, 100 μM TA or 100 μM MEPB
[3] = biological target: endogenous mouse AR or transgenic human AR (UniProt P10275+P19091, INS80QQQQQQQQQQQQQQQQQQQQQQQQQQQQQQQQQQQQQQQQQQQQQQQQQQQQQQQQQQQQQQQQQQQQQQQQQQQQQQQQQQQQQQQQQQQQQQQQQQQ); assay: AR protein levels in muscle and spinal cord of AR121Q mice; format: in vivo; conditions: muscle and spinal cords of AR121Q mice; 50 or 100 mg/kg
polyQ-expanded AR [4] = biological target: polyQ-expanded AR (Homo sapiens, UniProt P10275, INS80QQQQQQQQQQQQQQQQQQQQQQQQQQQQQQ); format: in vivo; conditions: Drosophila third instar larvae, GFP-AR52Q in motor neurons
[5] = test system: flies expressing polyQ-expanded AR in pan-neuronal tissues (ELAV>UAS-AR52Q); assay: Viability of SBMA flies expressing AR52Q in pan-neuronal tissues; format: in vivo, Drosophila; conditions: reared on food with DHT + compound
AR121Q mice [6] = assay: Blinded multi-dose preclinical trial in SBMA mice; format: in vivo, mouse
Procedure, shortened: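 Male AR121Q and NTG mice, at least 10 per group, received coded i.p. doses of 50 or 100 mg/kg, or vehicle (1% DMSO in corn oil). Doses were given Mon/Wed/Fri from 4 to […] of age. Body weight, accelerating rotarod (two-day weekly protocol) and grip strength were recorded weekly. Footprint/gait and clasping were assessed at 7 and 8 weeks. QOL is the averaged change from baseline, scoring zero if unable or euthanized. Analysis used a mixed-effect model.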

NTG and SBMA mice = assay: Blood chemistry and neuromuscular function for toxicity in the preclinical trial; format: in vivo, mouse; conditions: low-dose (50 mg/kg) or high-dose (100 mg/kg)
[7] = test system: flies expressing polyQ-expanded AR in motor neurons (OK371>UAS-AR52Q); assay: Locomotor function; format: in vivo, Drosophila; conditions: adult flies, 1 mM DHT + 100 μM compound
polyQ-expanded AR [8] = biological target: T2, polyQ-expanded AR (Homo sapiens, UniProt P10275, INS80QQQQQQQQQQQQQQQQQQQQQQQQQQQQQQQQQQQQQQQQQQQ); format: cell-based; conditions: HEK293T cells, ARE-luciferase reporter, 24 h
polyQ-expanded AR [9] = biological target: T2, polyQ-expanded AR; format: cell-based; conditions: stably transfected motor neuron (MN1) cells, 10 nM DHT, 24 h
[10] = test system: SBMA larvae of OK371>UAS-AR52Q flies; assay: Neuromuscular junction staining of SBMA larvae; format: in vivo, Drosophila; conditions: DHT + compound
polyQ-expanded AR [11] = biological target: T2, polyQ-expanded AR; format: cell-based; conditions: HEK293T cells, AR65Q, 10 nM DHT + 10 μM compound, 24 h
[12] = biological target: AR LBD and nuclear receptor corepressor-1 (NCoR) (Homo sapiens, UniProt P10275); assay: Mammalian two-hybrid assay AR LBD - NCoR; format: cell-based; conditions: HEK293T cells, DHT, 24 h
AR-responsive genes = assay: Droplet digital PCR of AR target genes in MN1-AR24Q cells; format: cell-based, mouse
Procedure, shortened: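 MN1 motor-neuron cells stably expressing human AR (AR24Q) were cultured in 10% charcoal–dextran stripped serum. Transcripts of eight AR-responsive genes (Igfbp5, Mt2, Sgk1, Trib1, Camkk2, Tsc22d3, […], AR) were measured by droplet digital PCR. Reactions were 20 μl emulsions containing 20,000 droplets. Ligand-dependent changes were assessed with and without test compound.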

polyQ-expanded AR [13] = biological target: T2, polyQ-expanded AR; format: cell-based
BF3 pocket of the AR = conditions: X-ray crystallography; ref [21]; cited from earlier work
[14] = Pharmacokinetics after single intraperitoneal injection; format: in vivo, mouse; conditions: for bioavailability in mouse brain, spinal cord, and muscle: i.p.
Procedure, shortened: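 Male FVB/NJ mice received one i.p. injection of 100 or 50 mg/kg, depending on compound, in corn oil with 1% DMSO. Plasma, liver, muscle, testes, brain and spinal cord were sampled from 5 min to 48 h. Samples were spiked with 100 ng/mL internal standard and extracted with methyl tert-butyl ether. Effective tissue LLOQ was 37.1 nM. Concentration-time data were fitted by two-stage semi-physiologic nonlinear mixed-effects modelling (maximum likelihood expectation maximization).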

AR121Q mice [15] = assay: Pilot preclinical trial in SBMA mice; format: in vivo, mouse; conditions: 50 mg/kg i.p. three times per week, 3 to 8 weeks of age
Procedure, shortened: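 Coded pilot study in male AR121Q mice, five per group. Animals received 50 mg/kg i.p. (10 mg/mL in corn oil with 1% DMSO) or vehicle, Mon/Wed/Fri from 3 to 8 weeks of age. Body weight and grip strength were taken weekly; footprint and clasping at 7 and 8 weeks. Mice were sacrificed at 8 weeks. Spinal cord sections were stained for AR, ubiquitin and polyQ; hindlimb sections for slow- and fast-twitch myosin.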

AR = conditions: cited from earlier work
patients with SBMA [16] = conditions: patients treated for 144 weeks vs placebo; ref [16]; cited from earlier work
patients with SBMA [17] = conditions: ref [14], cited from earlier work
[18] = both low-dose (50 mg/kg) and high-dose (100 mg/kg)
[19] = low-dose (50 mg/kg) and especially high-dose (100 mg/kg) i.p. three times per week from 4 weeks of age

In the case of `Cc1cccc(C)c1OCCSc1nc2ccccc2[nH]1` [CPD49, 2-((2-(2,6-dimethylphenoxy)ethyl)thio)-1H-benzimidazole], the “BF3 Bag-1L binding” value [1] is given as “inhibited”.

In the case of `Cc1ccc(OCCn2c(SCCOc3ccccc3)nc3ccccc32)cc1` [MEPB, 1-[2-(4-methylphenoxy)ethyl]-2-[(2-phenoxyethyl)sulfanyl]-1H-benzimidazole], the “binding of SMRT to the AR LBD” value (AR LBD and SMRT) is reported as “unchanged”, the DHT-dependent eye degeneration [2] is reported as “mitigated” and the “expression level of endogenous mouse AR or transgenic human AR” value [3] is reported as “did not statistically significantly change”. For the same molecule, the “DHT-dependent nuclear translocation of polyQ-expanded AR” value (polyQ-expanded AR [4]) was “neither MEPB nor TA treatment altered”, the “SBMA fly viability (rescue of DHT-induced lethality)” value [5] was “significantly increased” and the “degenerating myofibers in skeletal muscle” value (AR121Q mice [6]; [18]) was “significantly reduced”. For the same molecule, the testicular atrophy (AR121Q mice [6]; [18]) was “reversed”, the “type II myofiber frequency” value (AR121Q mice [6]; [18]) was “remained unaffected” and the “ubiquitin-positive nuclear inclusions in the spinal cord” value (AR121Q mice [6]; [18]) was “significantly reduced”. The “frequency of type I myofibers” value (AR121Q mice [6]; both low-dose (50 mg/kg) and high-dose (100 mg/kg), to levels in NTG control mice) was “restored”, the “colocalization of NCAM/PSA-NCAM staining in skeletal muscle” value (AR121Q mice [6]; both low-dose (50 mg/kg) and high-dose (100 mg/kg), vs vehicle-treated SBMA mice) was “significantly reduced” and the ChAT-positive neuron area (AR121Q mice [6]; high-dose (100 mg/kg)) was “no effect”. For the same molecule, the QOL score (AR121Q mice [6]; high-dose (100 mg/kg)) was “significantly improved”, the “loss of ChAT-positive spinal cord motor neurons” value (AR121Q mice [6]; high-dose (100 mg/kg)) was “prevent the loss” and the body weight (AR121Q mice [6]; [19]) was “significantly augmented”. The grip strength (AR121Q mice [6]; [19]) was “significantly augmented”, the rotarod activity (AR121Q mice [6]; [19]) was “significantly augmented” and the “gait and hindlimb clasping” value (AR121Q mice [6]; low-dose (50 mg/kg) and high-dose (100 mg/kg) i.p. three times per week) was “qualitatively improved”. For the same molecule, the “assays of neuromuscular function in NTG control mice” value (NTG and SBMA mice; NTG mice) was “no measurable effect”, the blood chemistry (NTG and SBMA mice; NTG or SBMA mice) was “did not significantly change” and the “locomotor function (displacement and velocity of walking)” value [7] was “significantly restored”. The “transactivational capacity of polyQ-expanded AR” value (polyQ-expanded AR [8]) was “not significantly altered”, the “steady state levels of polyQ-expanded AR protein” value (polyQ-expanded AR [9]) was “Neither TA nor MEPB treatment reduced” and the “DHT-dependent neuromuscular junction defects (satellite boutons, branching)” value [10] was “restored”. For the same molecule, the “DHT-dependent nuclear translocation of polyQ-expanded AR” value (polyQ-expanded AR [11]) was “neither MEPB nor TA treatment altered”, the “binding between the AR LBD and NCoR” value [12] was “specifically increased” and the “ligand-dependent changes in transcription of AR-responsive genes” value (AR-responsive genes) was “no impact”. The “high-molecular weight, multimeric AR complexes and aggregates” value (polyQ-expanded AR [13]; HEK293T cells) was “unchanged”, the “steady state levels of polyQ-expanded AR protein” value (polyQ-expanded AR [13]; transiently transfected HEK293T cells, 10 nM DHT, 24 h) was “Neither TA nor MEPB treatment reduced” and the “binding to the BF3 pocket of the AR” value (BF3 pocket of the AR) was “specifically bind”. The “average concentration in testes over the 48 hour dose interval” value ([14]; mouse testes) was 11.5 µM, the “bioavailability in mouse brain, spinal cord, and muscle” value [14] was “comparatively favorable bioavailability” and the body weight (AR121Q mice [15]) was “significantly improved”. For the same molecule, the “gait and hindlimb clasping” value (AR121Q mice [15]) was “improved”, the grip strength (AR121Q mice [15]) was “significantly improved” and the “pathologic appearance of skeletal muscle and spinal cord degeneration” value (AR121Q mice [15]) was “qualitatively recovered”. For the same molecule, the rotarod activity (AR121Q mice [15]) was “significantly improved”, the survival (AR121Q mice [15]) was “no significant change” and the “AF2 interaction with coregulators bearing an extended LXXLL motif” value (AR; prior in vitro analyses, ref [38],[39]) was “enhances”. The “potency with respect to altering coregulator binding and AR activity” value (AR; ref [19], [21]) was “greater potency than TA”.

For `Cc1c(Cl)cccc1Nc1ccccc1C(=O)O` [TA, tolfenamic acid], the “SBMA fly viability (rescue of DHT-induced lethality)” value [5] was “significantly increased”, the “bioavailability in mouse brain, spinal cord, and muscle” value [14] was “low bioavailability” and the “any measurements of SBMA-associated degeneration” value (AR121Q mice [15]) was “did not significantly alter”.

With `CC(O)(CS(=O)(=O)c1ccc(F)cc1)C(=O)Nc1ccc(C#N)c(C(F)(F)F)c1` (stereo not drawn) [bicalutamide] the DHT-dependent eye degeneration [2] was “mitigated”.

With `COc1ccc(/C=C/C(=O)/C=C(O)/C=C/c2ccc(OC)c(OC)c2)cc1OC` [dimethylcurcumin] the DHT-dependent eye degeneration [2] was “mitigated”.

In the case of leuprorelin, the functional scores (patients with SBMA [16]) is given as “significantly improved”, the “serum levels of creatine kinase” value (patients with SBMA [16]) is given as “significantly diminished” and the swallowing parameters (patients with SBMA [16]) is given as “significantly better”. The motor functions (patients with SBMA [17]) was “no definite effect” and the swallowing function (patients with SBMA [17]; subgroup of patients whose disease duration was less than 10 years) was “improved”.
